Experimental data reported in ChEMBL document CHEMBL4715831, “Design and synthesis of 2-((1H-indol-3-yl)thio)-N-phenyl-acetamides as novel dual inhibitors of respiratory syncytial virus and influenza virus A” (Eur J Med Chem, 2020).

How the values were obtained:
[1] = system: Respiratory syncytial virus; experiment: Antiviral activity against GFP-fused wild-type RSV subgroup A Long infected in human HEp-2 cells measured 24 to 72 hrs post infection by fluorescence assay; format: functional, cell-based
Summary of the method: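 HEp-2 cells plated, then after 24 h infected with RSV-mGFP using 3-fold serially diluted inocula starting from 3 × 10^4 pfu/well. Compounds came from a 100 mM DMSO stock, diluted as indicated. RFU read at 479/517 nm at 24, 48 and 72 h post-infection, with non-infected cells as background. Mean ± SD of at least three experiments.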

[2] = Cytotoxicity against human HEp-2 cells assessed as reduction in cell viability measured after 48 hrs by MTS assay; format: cell-based
Summary of the method: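 HEp-2 cells plated; after 24 h, compound added and cells incubated 48 h. MTS (2 mg/ml) then added for 3 h at 37 °C in 5% CO2 and absorbance read at 490 nm. Untreated control set as 100%.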

[3] = Cytotoxicity against HEK293T cells assessed as reduction in cell viability measured after 48 hrs by CCK8 assay; format: cell-based, HEK-293T; conditions: human
Summary of the method: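 293T cells treated for 48 h with six compound concentrations from 12.5 to 200 μM, with DMSO-only cells as control. CCK-8 then added for 1 h at 37 °C and OD read at 450 nm. Mean ± SD of three experiments.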

[4] = Safety index, ratio of CC50 for HEK293T cells to EC50 for antiviral activity against Influenza A virus A/WSN/33(H1N1) infected in human HEK293T cells; format: toxicity, cell-based; conditions: read-out: Ratio CC50/EC50
Influenza A virus [5] = experiment: Antiviral activity against Influenza A virus A/WSN/33(H1N1) infected in human HEK293T cells measured after 24 hrs by Gaussia luciferase reporter gene method; format: functional, organism-based; conditions: A/WSN/1933(H1N1); for EC50: HEK-293T
Summary of the method: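 HEK293T cells carrying a Gaussia luciferase reporter that is activated by IAV, infected with A/WSN/33 (H1N1) for 1 h at room temperature, then cultured 24 h at 37 °C with serially diluted compound. Supernatant Gluc read with coelenterazine-h (16.7 μM in PBS) as 0.5-s photon counts. Normalized to control set as 100%; ribavirin positive control; three experiments.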

[6] = Safety index, ratio of CC50 for human HEp-2 cells to EC50 for GFP-fused wild-type RSV subgroup A long infected in human HEp-2 cells; format: toxicity, cell-based; conditions: read-out: Ratio CC50/EC50
[7] = Antiviral activity against H3N2 infected in MDCK cells measured after 24 hrs by Gaussia luciferase reporter gene method; format: functional, cell-based, H3N2 subtype; conditions: Influenza A virus
Summary of the method: (§1)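 MDCK cells infected with IAV A/WSN/33 (H1N1) or H3N2 for 1 h at room temperature, then cultured in fresh DMEM with serially diluted compound for 24 h at 37 °C. Gluc activity in the medium read with coelenterazine-h (16.7 μM in PBS). Normalized to control set as 100%; ribavirin positive control; mean ± SD of three experiments.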

Influenza A virus [8] = experiment: Antiviral activity against Influenza A virus A/WSN/33(H1N1) infected in MDCK cells measured after 24 hrs by Gaussia luciferase reporter gene method; format: functional, organism-based; conditions: A/WSN/1933(H1N1); summary of the method: as §1

COc1cccc2[nH]cc(SCC(=O)Nc3ccc(Cl)c(Cl)c3)c12
EC50 [1]: > 128 µM | CC50 at 48 h [2]: > 256 µM | CC50 at 48 h [3]: > 100 µM | selectivity ratio [4]: > 6.61 | EC50 (Influenza A virus [5]): 15.1 µM

Cn1cc([S+]([O-])CC(=O)Nc2ccc(Cl)cc2)c2ccccc21 (centres undefined)
EC50 [1]: > 128 µM | CC50 at 48 h [2]: 61.9 µM | CC50 at 48 h [3]: > 100 µM | selectivity ratio [4]: > 10 | EC50 (Influenza A virus [5]): 9.93 µM

Cn1cc(S(=O)(=O)CC(=O)Nc2cc(Cl)ccc2Cl)c2ccccc21
EC50 [1]: > 128 µM | CC50 at 48 h [2]: > 1000 µM | CC50 at 48 h [3]: > 100 µM | selectivity ratio [4]: > 6.72 | EC50 (Influenza A virus [5]): 18 µM

Cn1cc([S+]([O-])CC(=O)Nc2cccc(Cl)c2)c2ccccc21 (centres undefined)
EC50 [1]: > 128 µM | CC50 at 48 h [2]: > 1000 µM | CC50 at 48 h [3]: > 100 µM | selectivity ratio [4]: > 2.55 | EC50 (Influenza A virus [5]): 39.3 µM

COc1ccc2[nH]cc(SCC(=O)Nc3ccc(Cl)c(Cl)c3)c2c1
EC50 [1]: 16.6 µM | CC50 at 48 h [2]: 46.4 µM | CC50 at 48 h [3]: 61.8 µM | selectivity ratio [6]: 2.79 | selectivity ratio [4]: 4.19 | EC50 (Influenza A virus [5]): 15.5 µM

CCOc1ccccc1NC(=O)CSc1c[nH]c2ncccc12
EC50 [1]: > 128 µM | CC50 at 48 h [2]: > 1000 µM | CC50 at 48 h [3]: > 100 µM | selectivity ratio [4]: > 3.21 | EC50 (Influenza A virus [5]): 31.4 µM

O=C(CSc1c[nH]c2ccc(Cl)cc12)Nc1ccc(Cl)c(Cl)c1
EC50 [1]: 9.95 µM | CC50 at 48 h [2]: 35.2 µM | CC50 at 48 h [3]: 42.7 µM | selectivity ratio [6]: 3.54 | selectivity ratio [4]: 5.53 | EC50 (Influenza A virus [5]): 7.62 µM

CCOc1ccccc1NC(=O)CSc1c[nH]c2c(Cl)cccc12
EC50 [7]: 1.83 µM | EC50 (Influenza A virus [8]): 4.33 µM | EC50 [1]: 4.46 µM | CC50 at 48 h [2]: 262 µM | CC50 at 48 h [3]: > 100 µM | selectivity ratio [6]: 58.8 | selectivity ratio [4]: > 57.5 | EC50 (Influenza A virus [5]): 1.75 µM

CCOc1ccccc1NC(=O)CSc1c[nH]c2c(OC)cccc12
Activity [1]: Dose-dependent effect | EC50 [1]: 0.43 µM | CC50 at 48 h [2]: 0.61 µM | CC50 at 48 h [3]: > 100 µM | selectivity ratio [6]: 1.42 | selectivity ratio [4]: > 8.24 | EC50 (Influenza A virus [5]): 12.2 µM

O=C(CSc1c[nH]c2cccc(Cl)c12)Nc1ccc(Cl)c(Cl)c1
EC50 [1]: 25.3 µM | CC50 at 48 h [2]: 27.7 µM | CC50 at 48 h [3]: 34.7 µM | selectivity ratio [6]: 1.09 | selectivity ratio [4]: 5.95 | EC50 (Influenza A virus [5]): 5.72 µM

CCOc1ccccc1NC(=O)CSc1c[nH]c2cc(OC)ccc12
EC50 [1]: 23.1 µM | CC50 at 48 h [2]: 35.2 µM | CC50 at 48 h [3]: 88.2 µM | selectivity ratio [6]: 1.53 | selectivity ratio [4]: 15.4 | EC50 (Influenza A virus [5]): 4.48 µM

CCOc1ccccc1NC(=O)CSc1c[nH]c2ccc(Cl)cc12
EC50 [1]: 18.1 µM | CC50 at 48 h [2]: 204 µM | CC50 at 48 h [3]: 37.6 µM | selectivity ratio [6]: 11.3 | selectivity ratio [4]: 8.97 | EC50 (Influenza A virus [5]): 4.19 µM

COc1cccc2c(SCC(=O)Nc3ccc(Cl)c(Cl)c3)c[nH]c12
EC50 [1]: 17.3 µM | CC50 at 48 h [2]: 39.5 µM | CC50 at 48 h [3]: > 100 µM | selectivity ratio [6]: 2.28 | selectivity ratio [4]: > 7.21 | EC50 (Influenza A virus [5]): 13.8 µM

O=C(CSc1c[nH]c2cc(Cl)ccc12)Nc1ccc(Cl)c(Cl)c1
EC50 [1]: 14 µM | CC50 at 48 h [2]: 27.8 µM | CC50 at 48 h [3]: 67.8 µM | selectivity ratio [6]: 1.99 | selectivity ratio [4]: 9.16 | EC50 (Influenza A virus [5]): 7.36 µM

Cn1cc(S(=O)(=O)CC(=O)Nc2cccc(Cl)c2Cl)c2ccccc21
EC50 [1]: 19.9 µM | CC50 at 48 h [2]: 275 µM | CC50 at 48 h [3]: > 100 µM | selectivity ratio [6]: 13.8 | selectivity ratio [4]: > 2.75 | EC50 (Influenza A virus [5]): 36.3 µM

Cn1cc(SCC(=O)Nc2ccccc2Cl)c2ccccc21
EC50 [1]: > 128 µM | CC50 at 48 h [2]: > 1000 µM | CC50 at 48 h [3]: > 100 µM | selectivity ratio [4]: > 3.59 | EC50 (Influenza A virus [5]): 27.9 µM

COc1ccc2c(SCC(=O)Nc3ccc(Cl)c(Cl)c3)c[nH]c2c1
Activity [1]: Dose-dependent effect | EC50 [1]: 5.79 µM | CC50 at 48 h [2]: 42.7 µM | CC50 at 48 h [3]: 78.4 µM | selectivity ratio [6]: 7.16 | selectivity ratio [4]: 5 | EC50 (Influenza A virus [5]): 15.8 µM

Cn1cc(S(=O)(=O)CC(=O)Nc2ccc(Cl)cc2Cl)c2ccccc21
EC50 [1]: > 128 µM | CC50 at 48 h [2]: > 1000 µM | CC50 at 48 h [3]: > 100 µM | selectivity ratio [4]: > 2.97 | EC50 (Influenza A virus [5]): 33.7 µM

CCOc1ccccc1NC(=O)CSc1c[nH]c2cccc(OC)c12
EC50 [1]: 12.3 µM | CC50 at 48 h [2]: 220 µM | CC50 at 48 h [3]: > 100 µM | selectivity ratio [6]: 17.9 | selectivity ratio [4]: > 8.8 | EC50 (Influenza A virus [5]): 11.2 µM

Cn1cc(SCC(=O)Nc2cccc(Cl)c2Cl)c2ccccc21
EC50 [1]: > 128 µM | CC50 at 48 h [2]: > 1000 µM | CC50 at 48 h [3]: > 100 µM | selectivity ratio [4]: > 7.26 | EC50 (Influenza A virus [5]): 14 µM

O=C(CSc1c[nH]c2ncccc12)Nc1ccc(Cl)c(Cl)c1
EC50 [1]: > 128 µM | CC50 at 48 h [2]: > 256 µM | CC50 at 48 h [3]: > 100 µM | selectivity ratio [4]: > 3.1 | EC50 (Influenza A virus [5]): 31.6 µM

Cn1cc(SCC(=O)Nc2ccc(Cl)cc2)c2ccccc21
EC50 [1]: > 128 µM | CC50 at 48 h [2]: 31.4 µM | CC50 at 48 h [3]: > 100 µM | selectivity ratio [4]: > 10.2 | EC50 (Influenza A virus [5]): 9.82 µM

Cn1cc(SCC(=O)Nc2cc(Cl)ccc2Cl)c2ccccc21
EC50 [1]: > 128 µM | CC50 at 48 h [2]: 76.9 µM | CC50 at 48 h [3]: > 100 µM | selectivity ratio [4]: > 6.38 | EC50 (Influenza A virus [5]): 15.8 µM

CCOc1ccccc1NC(=O)CSc1c[nH]c2cccc(Cl)c12
EC50 [7]: 2.33 µM | EC50 (Influenza A virus [8]): 2.67 µM | Activity [1]: Dose-dependent effect | EC50 [1]: 2.45 µM | CC50 at 48 h [2]: 7.15 µM | CC50 at 48 h [3]: 25.2 µM | selectivity ratio [6]: 2.92 | selectivity ratio [4]: > 41 | Activity (Influenza A virus [5]): Dose-dependent effect | EC50 (Influenza A virus [5]): 0.58 µM

Cn1cc([S+]([O-])CC(=O)Nc2ccccc2Cl)c2ccccc21 (centres undefined)
EC50 [1]: 12.3 µM | CC50 at 48 h [2]: 97.4 µM | CC50 at 48 h [3]: > 100 µM | selectivity ratio [6]: 7.89 | selectivity ratio [4]: > 3.36 | EC50 (Influenza A virus [5]): 29.8 µM

Cn1cc(SCC(=O)Nc2ccc(Cl)cc2Cl)c2ccccc21
EC50 [1]: > 128 µM | CC50 at 48 h [2]: > 1000 µM | CC50 at 48 h [3]: > 100 µM | selectivity ratio [4]: > 8.38 | EC50 (Influenza A virus [5]): 11.9 µM

Cn1cc(SCC(=O)Nc2cccc(Cl)c2)c2ccccc21
EC50 [1]: 23.9 µM | CC50 at 48 h [2]: 18.9 µM | CC50 at 48 h [3]: > 100 µM | selectivity ratio [6]: 0.79 | selectivity ratio [4]: > 10 | EC50 (Influenza A virus [5]): 9.98 µM

O=C(CSc1c[nH]c2c(Cl)cccc12)Nc1ccc(Cl)c(Cl)c1
EC50 [1]: 18.1 µM | CC50 at 48 h [2]: 32.8 µM | CC50 at 48 h [3]: 49.1 µM | selectivity ratio [6]: 1.81 | selectivity ratio [4]: 4.69 | EC50 (Influenza A virus [5]): 10.4 µM
